Results from ChEMBL document CHEMBL4715693, “Synthesis and antiviral properties of novel indole-based thiosemicarbazides and 4-thiazolidinones” (Bioorg Med Chem, 2016).
≈ marks a conversion by molar mass, not a printed value.

Assays:
[1] = Cytotoxicity against human HEL cells assessed as changes in cell morphology incubated for 3 to 6 days by light microscopy; format: cell-based; details: time 3-6 day
Outline: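 Human embryonic lung fibroblasts incubated with serial compound dilutions alongside the antiviral assays, 37 °C, 3–6 days. Morphology inspected by light microscopy; minimal cytotoxic concentration taken as lowest concentration giving minimal morphological change.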

[2] = test system: Vesicular stomatitis virus; test: Antiviral activity against Vesicular stomatitis virus infected in human HeLa cells assessed as reduction in virus-induced cytopathic effect incubated for 3 to 6 days by light microscopic analysis; format: functional, organism-based
Outline: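 CPE reduction assay: virus and serial compound dilutions added together to subconfluent HeLa (vesicular stomatitis, Coxsackie B4, respiratory syncytial) or Vero (Coxsackie B4, Sindbis, Punta Toro) cultures. Incubated 3–6 days at 37 °C. Mean ± SEM of three independent tests.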

Sindbis virus = test: Antiviral activity against Sindbis virus infected in African green monkey Vero cells assessed as reduction in virus-induced cytopathic effect incubated for 3 to 6 days by light microscopic analysis; format: functional, organism-based
Outline: (§1)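 CPE reduction assay: virus and serial compound dilutions added together to subconfluent HeLa (vesicular stomatitis, Coxsackie B4, respiratory syncytial) or Vero (Coxsackie B4, Sindbis, Punta Toro) cultures. Incubated 3–6 days at 37 °C. […] Mean ± SEM of three independent tests.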

Felid alphaherpesvirus 1 = test: Antiviral activity against Feline herpesvirus infected in cat CRFK cells assessed as reduction in virus-induced cytopathic effect incubated for 3 to 6 days by light microscopic analysis; format: functional, organism-based; details: Felid alphaherpesvirus 1, CRFK
[3] = Cytotoxicity against African green monkey Vero cells assessed as changes in cell morphology incubated for 3 to 6 days by light microscopy; format: cell-based; details: chlorocebus sabaeus, time 3-6 day
Outline: (§2)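 Uninfected subconfluent cells (Vero or HeLa, as named) exposed to serial compound dilutions in parallel with the CPE assays, 37 °C, 3–6 days. Cell morphology examined by light microscopy; MCC = minimal concentration causing microscopically detectable changes in morphology.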

MT4 = test: Cytotoxicity against human MT4 cells assessed as reduction in cell viability incubated for 3 to 6 days by MTS assay; format: cell-based; details: time 3-6 day
Outline: (§3)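 CRFK or MT4 cells were exposed to serial compound dilutions alongside the antiviral assays for 3–6 days at 37 °C.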

[4] = test system: Human immunodeficiency virus 1; test: Antiviral activity against Human immunodeficiency virus 1 infected in human MT4 cells assessed as reduction in virus-induced cytopathic effect incubated for 3 to 6 days by light microscopic analysis; format: functional, organism-based; details: Human immunodeficiency virus 1, MT4
[5] = test system: Mammalian orthoreovirus 1; test: Antiviral activity against Mammalian orthoreovirus 1 infected in African green monkey Vero cells assessed as reduction in virus-induced cytopathic effect incubated for 3 to 6 days by light microscopic analysis; format: functional, organism-based; details: Mammalian orthoreovirus 1, Vero
[6] = Selectivity index, ratio of MCC for African green monkey Vero cells to EC50 for Human coxsackievirus B4 infected in African green monkey Vero cells; format: toxicity
[7] = Cytotoxicity against human HeLa cells assessed as changes in cell morphology incubated for 3 to 6 days by light microscopic analysis; format: cell-based; details: time 3-6 day; outline: as §2
Human alphaherpesvirus 2 = test: Antiviral activity against Herpes simplex virus 2 infected in human HEL cells assessed as reduction in virus-induced cytopathic effect incubated for 3 to 6 days by light microscopic analysis; format: functional, cell-based; details: Human alphaherpesvirus 2, HEL
Coxsackievirus B4 [8] = test: Antiviral activity against Human coxsackievirus B4 infected in human HeLa cells assessed as reduction in virus-induced cytopathic effect incubated for 3 to 6 days by light microscopic analysis; format: functional, organism-based; details: Enterovirus B; outline: as §1
[9] = test system: Human immunodeficiency virus 2; test: Antiviral activity against Human immunodeficiency virus 2 infected in human MT4 cells assessed as reduction in virus-induced cytopathic effect incubated for 3 to 6 days by light microscopic analysis; format: functional, organism-based; details: Human immunodeficiency virus 2, MT4
Human respirovirus 3 = test: Antiviral activity against Human parainfluenza virus 3 infected in African green monkey Vero cells assessed as reduction in virus-induced cytopathic effect incubated for 3 to 6 days by light microscopic analysis; format: functional, organism-based; details: Human respirovirus 3, Vero
[10] = Cytotoxicity against dog MDCK cells assessed as changes in cell morphology incubated for 3 to 6 days by light microscopy; format: cell-based, Canis lupus familiaris; details: time 3-6 day
Feline coronavirus = test: Antiviral activity against Feline coronavirus infected in cat CRFK cells assessed as reduction in virus-induced cytopathic effect incubated for 3 to 6 days by light microscopic analysis; format: functional, organism-based; details: Alphacoronavirus 1, CRFK
[11] = Selectivity index, ratio of MCC for human HeLa cells to EC50 for Human coxsackievirus B4 infected in human HeLa cells; format: toxicity, cell-based
Outline: (§4)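 HeLa cells infected concurrently with addition of serial compound dilutions, 3–6 days at 37 °C. CPE inhibition scored microscopically for EC50; MCC from minimal alteration of cell morphology by microscopy; index = MCC divided by EC50.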

[12] = test system: Respiratory syncytial virus; test: Antiviral activity against Respiratory syncytial virus infected in human HeLa cells assessed as reduction in virus-induced cytopathic effect incubated for 3 to 6 days by light microscopic analysis; format: functional, organism-based; outline: as §1
Coxsackievirus B4 [13] = test: Antiviral activity against Human coxsackievirus B4 infected in African green monkey Vero cells assessed as reduction in virus-induced cytopathic effect incubated for 3 to 6 days by light microscopic analysis; format: functional, organism-based; details: Enterovirus B; outline: as §1
Human alphaherpesvirus 1 = test: Antiviral activity against Herpes simplex virus 1 infected in human HEL cells assessed as reduction in virus-induced cytopathic effect incubated for 3 to 6 days by light microscopic analysis; format: functional, cell-based; details: Human alphaherpesvirus 1, HEL
Vaccinia virus = test: Antiviral activity against Vaccinia virus infected in human HEL cells assessed as reduction in virus-induced cytopathic effect incubated for 3 to 6 days by light microscopic analysis; format: functional, organism-based; details: Orthopoxvirus vaccinia
[14] = Cytotoxicity against cat CRFK cells assessed as reduction in cell viability incubated for 3 to 6 days by MTS assay; format: cell-based, Felis catus; details: crfk, time 3-6 day; outline: as §3
Influenza B virus = test: Antiviral activity against influenza B virus infected in dog MDCK cells assessed as reduction in virus-induced cytopathic effect incubated for 3 to 6 days by light microscopic analysis; format: functional, organism-based
Outline: (§5)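 MDCK cells, subconfluent, received influenza A or B virus together with serial compound dilutions. Incubated 3–6 days at 35 °C.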

Punta Toro virus = test: Antiviral activity against Punta Toro virus infected in African green monkey Vero cells assessed as reduction in virus-induced cytopathic effect incubated for 3 to 6 days by light microscopic analysis; format: functional, organism-based; outline: as §1
Influenza A virus = test: Antiviral activity against influenza A virus infected in dog MDCK cells assessed as reduction in virus-induced cytopathic effect incubated for 3 to 6 days by light microscopic analysis; format: functional, organism-based; outline: as §5
[15] = Selectivity index, ratio of MCC for human HeLa cells to EC50 for Respiratory syncytial virus infected in human HeLa cells; format: toxicity, cell-based; outline: as §4
[16] = Selectivity index, ratio of MCC for African green monkey Vero cells to EC50 for Sindbis virus infected in African green monkey Vero cells; format: toxicity

Row | Compound | MCC [1] | EC50 [2] [µg/mL] | EC50 (Felid alphaherpesvirus 1) [µg/mL] | MCC [3] | CC50 (MT4) [µg/mL] | EC50 [4] [µg/mL] | EC50 [5] | MCC [7] | EC50 (Human alphaherpesvirus 2) [µg/mL] | EC50 (Coxsackievirus B4 [8]) | EC50 [9] [µg/mL] | EC50 (Human respirovirus 3) | EC50 (Feline coronavirus) [µg/mL] | EC50 [12] | EC50 (Coxsackievirus B4 [13]) | EC50 (Human alphaherpesvirus 1) [µg/mL] | EC50 (Vaccinia virus) [µg/mL] | CC50 [14] [µg/mL] | EC50 (Influenza B virus) [µg/mL] | EC50 (Punta Toro virus) [µg/mL] | other results
1 | CNC(=S)NNC(=O)c1[nH]c2ccc(F)cc2c1-c1ccccc1 | 20 µg/mL | > 100 | > 100 | 20 µg/mL | 18 (≈ 52.6 µM) | > 100 | > 100 µg/mL | 20 µg/mL | > 100 | 2.1 µg/mL | > 100 | > 100 µg/mL | > 100 | > 100 µg/mL | 1.7 µg/mL | > 100 | > 100 | 7.5 (≈ 21.9 µM) | > 100 | > 100 | EC50 (Sindbis virus): > 100 µg/mL; selectivity ratio [6]: 12; MCC [10]: 20 µg/mL; selectivity ratio [11]: 9; EC50 (Influenza A virus; Influenza A virus, MDCK): > 100 µg/mL
2 | CCCCNC(=S)NNC(=O)c1[nH]c2ccc(F)cc2c1-c1ccccc1 | > 10 µg/mL | > 100 | > 100 | 10 µg/mL | 11 (≈ 28.6 µM) | > 100 | > 100 µg/mL | 4 µg/mL | > 100 | > 100 µg/mL | > 100 | > 100 µg/mL | > 100 | > 100 µg/mL | > 100 µg/mL | > 100 | > 100 | 1.4 (≈ 3.64 µM) | > 100 | > 100 | EC50 (Sindbis virus): > 100 µg/mL; MCC [10]: 10 µg/mL; EC50 (Influenza A virus; Influenza A virus, MDCK): > 100 µg/mL
3 | O=C(NNC(=S)NCc1ccccc1)c1[nH]c2ccc(F)cc2c1-c1ccccc1 | > 10 µg/mL | > 100 | > 100 | 10 µg/mL | 11 (≈ 26.3 µM) | > 100 | > 100 µg/mL | 4 µg/mL | > 100 | > 100 µg/mL | > 100 | > 100 µg/mL | > 100 | > 100 µg/mL | > 100 µg/mL | > 100 | > 100 | 1.9 (≈ 4.54 µM) | > 100 | > 100 | EC50 (Sindbis virus): > 100 µg/mL; EC50 (Influenza A virus; Influenza A virus, MDCK): > 100 µg/mL
4 | NC(=O)c1ncn([C@@H]2O[C@H](CO)[C@@H](O)[C@H]2O)n1 [RIBAVIRIN] | > 250 µM | – | – | > 250 µM | – | – | > 250 µM | > 250 µM | – | 61 µM | – | > 250 µM | – | 15 µM | > 250 µM | – | – | – | – | – | EC50 (Influenza A virus; mdck): 8.9 µM
5 | O=C(NNC(=S)NCCc1ccccc1)c1[nH]c2ccc(F)cc2c1-c1ccccc1 | 10 µg/mL | > 100 | > 100 | 10 µg/mL | 11 (≈ 25.4 µM) | > 100 | > 100 µg/mL | 4 µg/mL | > 100 | > 100 µg/mL | > 100 | > 100 µg/mL | > 100 | > 100 µg/mL | > 100 µg/mL | > 100 | > 100 | 1.9 (≈ 4.39 µM) | > 100 | > 100 | EC50 (Sindbis virus): > 100 µg/mL; MCC [10]: 2 µg/mL; EC50 (Influenza A virus; Influenza A virus, MDCK): > 100 µg/mL
6 | CCCNC(=S)NNC(=O)c1[nH]c2ccc(F)cc2c1-c1ccccc1 | 20 µg/mL | > 100 | > 100 | – | 11 (≈ 29.7 µM) | > 100 | > 100 µg/mL | 20 µg/mL | > 100 | 1.1 µg/mL | > 100 | > 100 µg/mL | > 100 | ≥ 2.3 µg/mL | 1.8 µg/mL | > 100 | > 100 | 9.7 (≈ 26.2 µM) | > 100 | > 100 | EC50 (Sindbis virus): 6.5 µg/mL (≈ 17.5 µM); selectivity ratio [6]: 56; MCC [10]: 0.8 µg/mL; selectivity ratio [11]: 18; selectivity ratio [15]: ≥ 9; selectivity ratio [16]: 15; EC50 (Influenza A virus; Influenza A virus, MDCK): > 100 µg/mL
7 | CCNC(=S)NNC(=O)c1[nH]c2ccc(F)cc2c1-c1ccccc1 | 20 µg/mL | > 100 | > 100 | 20 µg/mL | 14 (≈ 39.3 µM) | > 100 | > 100 µg/mL | 20 µg/mL | > 100 | 0.87 µg/mL | > 100 | > 100 µg/mL | > 100 | ≥ 4 µg/mL | 0.4 µg/mL | > 100 | > 100 | 2.9 (≈ 8.14 µM) | > 100 | > 100 | selectivity ratio [6]: 50; MCC [10]: 4 µg/mL; selectivity ratio [11]: 23; selectivity ratio [15]: ≥ 5; selectivity ratio [16]: 6; EC50 (Influenza A virus; Influenza A virus, MDCK): > 100 µg/mL
